Laboratory results: ChEMBL document CHEMBL5252546, “Salutaxel, a Conjugate of Docetaxel and a Muramyl Dipeptide (MDP) Analogue, Acts as Multifunctional Prodrug That Inhibits Tumor Growth and Metastasis” (J Med Chem, 2018)
Activity calls are given as the source filed them. The rule behind the calls is not given here.

Experiments:
4T1 [1] = experiment: Antitumor activity against mouse 4T1 cells xenografted with BALB/c mouse assessed as decrease in tumor weight at 4 mg/kg,iv administrated once per week for 4 weeks; format: functional, organism-based
[2] = Toxicity in BALB/c mouse xenografted with mouse 4T1 cells assessed as decrease in body weight at 4 mg/kg,iv administrated with docetaxel combination once per week for 4 weeks; format: organism-based; details: in vivo, 672 h
Summary of the method: (§1)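 4T1 mammary fat-pad model in BALB/c mice. Doxorubicin (4 mg/kg) was given alone or co-administered with the conjugate or its parent taxane, with iv saline vehicle. Readouts were body weight, tumour volume, tumour weight, lung metastatic nodules and lung metastasis score. Mean ± SEM, n = 10; ANOVA and Student's t test.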

[3] = Toxicity in BALB/c mouse xenografted with mouse 4T1 cells assessed as decrease in body weight at 4 mg/kg,iv administrated once per week for 4 weeks; format: organism-based; details: in vivo, 672 h
[4] = Toxicity in BALB/c mouse xenografted with mouse 4T1 cells assessed as decrease in body weight at 4 mg/kg,iv administrated combination with compound 3 once per week for 4 weeks; format: organism-based; details: in vivo, 672 h; summary of the method: as §1
4T1 [5] = experiment: Antitumor activity against mouse 4T1 cells xenografted with BALB/c mouse assessed as decrease in lung metastasis at 4 mg/kg,iv administrated once per week for 4 weeks; format: functional, organism-based
4T1 [6] = experiment: Antitumor activity against mouse 4T1 cells implanted in BALB/c mouse assessed as decrease in lung Ly-6G expression level at 5 to 20 mg/kg,iv administrated once per week for 4 weeks by immunohistochemistry analysis; format: functional, organism-based; details: dose 5-20 mg/kg
4T1 [7] = experiment: Antitumor activity against mouse 4T1 cells implanted in BALB/c mouse assessed as decrease in lung TSP-1 expression level at 5 to 20 mg/kg,iv administrated once per week for 4 weeks by immunohistochemistry analysis; format: functional, organism-based; details: dose 5-20 mg/kg
4T1 [8] = experiment: Antitumor activity against mouse 4T1 cells implanted in BALB/c mouse assessed as decrease in lung metastasis at 5 to 20 mg/kg,iv administrated once per week for 4 weeks by H and E staining based assay; format: functional, organism-based; details: dose 5-20 mg/kg
4T1 [9] = experiment: Antitumor activity against mouse 4T1 cells implanted in BALB/c mouse assessed as decrease in lung injury at 5 to 20 mg/kg,iv administrated once per week for 4 weeks by H and E staining based assay; format: functional, organism-based; details: dose 5-20 mg/kg

SMILES | Activity (4T1 [1]) | Activity [2] | Activity [3] | Activity [4] | Activity (4T1 [5]) | Activity (4T1 [6]) | Activity (4T1 [7]) | Activity (4T1 [8]) | Activity (4T1 [9])
COc1cccc2c1C(=O)c1c(O)c3c(c(O)c1C2=O)C[C@@](O)(C(=O)CO)C[C@@H]3O[C@H]1C[C@H](N)[C@H](O)[C@H](C)O1 [DOXORUBICIN] | Active | Toxic | Toxic | Toxic | Active |  |  |  | 
CC(=O)O[C@@]12CO[C@@H]1C[C@H](O)[C@@]1(C)C(=O)[C@H](O)C3=C(C)[C@@H](OC(=O)[C@H](OC(=O)CCC(=O)NCCCC[C@H](NC(=O)CC[C@@H](NC(=O)[C@H](C)NC(=O)/C=C/c4ccc(F)cc4Cl)C(N)=O)C(N)=O)[C@@H](NC(=O)OC(C)(C)C)c4ccccc4)C[C@@](O)([C@@H](OC(=O)c4ccccc4)[C@H]21)C3(C)C |  |  |  |  |  | Active | Active | Dose-Dependent Effect | Dose-Dependent Effect
